Measured values pooled from the literature.
Protocols differ between the studies behind these lines.
Target: cGMP-dependent protein kinase 1 (PRKG1, Homo sapiens, UniProt Q13976)
Residues used in one study (Q13976 1-671): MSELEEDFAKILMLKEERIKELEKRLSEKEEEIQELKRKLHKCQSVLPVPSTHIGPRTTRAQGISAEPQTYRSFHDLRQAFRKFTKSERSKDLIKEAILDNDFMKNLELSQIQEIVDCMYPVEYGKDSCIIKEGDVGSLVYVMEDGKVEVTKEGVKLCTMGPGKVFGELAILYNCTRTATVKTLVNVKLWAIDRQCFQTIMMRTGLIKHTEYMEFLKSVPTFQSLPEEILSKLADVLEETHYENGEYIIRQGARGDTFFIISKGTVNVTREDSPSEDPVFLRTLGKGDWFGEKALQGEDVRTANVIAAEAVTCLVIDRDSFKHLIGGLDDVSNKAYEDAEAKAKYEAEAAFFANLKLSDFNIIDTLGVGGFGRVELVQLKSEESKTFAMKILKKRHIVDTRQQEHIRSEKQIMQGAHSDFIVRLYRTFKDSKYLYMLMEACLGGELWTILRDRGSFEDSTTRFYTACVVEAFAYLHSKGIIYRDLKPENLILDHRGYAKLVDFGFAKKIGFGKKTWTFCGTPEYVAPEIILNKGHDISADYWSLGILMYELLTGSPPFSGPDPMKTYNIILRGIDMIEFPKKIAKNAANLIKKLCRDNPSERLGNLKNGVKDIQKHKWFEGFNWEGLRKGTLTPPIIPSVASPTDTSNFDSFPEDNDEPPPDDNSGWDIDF

The inhibition of `Cn1cnc(Br)c1C1=CN(c2ncnc3[nH]cnc23)CCS1` is reported as 97.4% (enzyme activity; inhibitor; radiometric; 2 µM).
`CNC(=O)Nc1ccc2c(c1)CC[C@@]21OC(=O)N(CC(=O)N(Cc2ccc(F)cc2)[C@@H](C)C(F)(F)F)C1=O` has a remaining binding of 100% (cell-free assay; competition with immobilised ligand; 1 µM).
With `CCN(CC)c1ccc(C2=NNC(=O)CC2C)cc1[N+](=O)[O-]` (stereo not shown) the remaining activity was 83% (enzyme activity; inhibitor; 10 µM).
The inhibition of `CCCS(=O)(=O)Nc1ccc(F)c(C(=O)c2c[nH]c3ncc(-c4ccc(Cl)cc4)cc23)c1F` is reported as under 10% (enzyme activity; inhibitor; 1 µM).
With `CC(C)(C)c1nc2c(s1)c1nc(N)ncc1c1ccc(NS(=O)(=O)c3c(F)cccc3F)c(F)c12` the remaining activity was 99% (enzyme activity; inhibitor; radiometric; 1 µM).
With `Cc1cc(NC(=O)c2cccc3cc(-c4cccc5[nH]nc(N)c45)ccc23)ccc1F` the activity vs control was 122% (enzyme activity; inhibitor; 0.1 µM).
`Cc1ccc(C(=O)Nc2ccc(CN3CCN(C)CC3)c(C(F)(F)F)c2)cc1C#Cc1cnc2cccnn12` gave a remaining activity of 72% (enzyme activity; inhibitor; 23.5 nM).
`Cc1nc(C2CCN(C(=O)c3ccc(OC(F)(F)F)cc3N)CC2)c2ncc(N3CCN(C)CC3)cc2n1` gave a remaining binding of 100% (cell-free assay; competition with immobilised ligand; 1 µM).
With `CNC(=O)c1cc(Oc2ccc(NC(=O)Nc3ccc(Cl)c(C(F)(F)F)c3)cc2)ccn1` the inhibition was -10% (enzyme activity; inhibitor; 0.3 µM).
With `CS(=O)(=O)N1CCCC(NC(=O)[C@H](CCC2CCCCC2)NC(=O)c2ccc(CNC(=O)c3cnc4ccccn34)cc2)C1` (stereo partly shown) the remaining binding was 100% (cell-free assay; competition with immobilised ligand; 0.1 µM).
With `COc1cc2ncnc(Nc3ccc(Oc4ccccc4)c(C)c3C)c2cc1OC` the inhibition was 4% (enzyme activity; inhibitor; 1 µM).
`Nc1ncnc2occ(-c3ccc(NC(=O)Nc4cc(C(F)(F)F)ccc4F)cc3)c12` has a remaining signal of 87% (cell-free assay; inhibitor; 20 µM).
With `C[C@H](c1ccc(F)cc1)N(Cc1cccc(C(=O)O)c1)C(=O)c1cnc2ccccc2c1` the remaining binding was 100% (cell-free assay; competition with immobilised ligand; 1 µM).
With `CCCOc1ccc(OC)c(F)c1C(=O)c1ccc(C(=O)N[C@@H]2CNC[C@H]2NC(=O)c2ccc3[nH]ncc3c2)cc1` the remaining activity was 0% (enzyme activity; inhibitor; 0.75 µM).
The remaining binding of `Cc1cc(-n2nc(Cc3cc(F)cc(C(F)(F)F)c3)nc2C)ccc1C(N)=O` is reported as 100% (cell-free assay; competition with immobilised ligand; 1 µM).
`Cc1ccc(NC(=O)c2ccc(C)c(C(F)(F)F)c2)cc1C#Cc1nn(C2CCC(O)CC2)c2ncnc(N)c12` (stereo not shown) gave a remaining signal of 118% (cell-free assay; 10 µM).
